# Assay results collected from several papers.
# Lines come from different studies, so protocols differ.
# XDH: Xanthine dehydrogenase/oxidase (XDH, Bos taurus, UniProt P80457)
# NT5E: 5'-nucleotidase (NT5E, Homo sapiens, UniProt P21589)
# Adra1b: Alpha-1B adrenergic receptor (Adra1b, Rattus norvegicus, UniProt P15823)
Structure (SMILES),target,observed,mode,technique,concentration,inhibition
C#Cc1cc(-c2cc(Nc3nc(N[C@@H](C)c4ccc(F)cn4)ncc3Cl)n[nH]2)ccc1C=O,"Mitogen-activated protein kinase kinase kinase kinase 5 (MAP4K5, Homo sapiens, UniProt Q9Y4K4)",enzyme activity,inhibitor,,0.2 µM,92%
Oc1ncnc2[nH]ncc12,XDH,enzyme activity,inhibitor,,25 µg/mL,> 90%
Cc1cccc(NC(=O)c2sc3nc(C)cc(C)c3c2N)n1,NT5E,enzyme activity,inhibitor,,10 µM,-21%
O=C(O)CCc1nccc2c3ccccc3n(Cc3ccc(Br)c4ccccc34)c12,XDH,enzyme activity,inhibitor,absorbance,10 µM,16.4%
N#Cc1c(C(F)(F)F)cc(-c2ccccc2)nc1SCC(=O)Nc1ccccc1,NT5E,enzyme activity,inhibitor,,10 µM,16%
NC/C(=C\F)COc1cccc(Cn2c(=S)[nH]c(=O)c3[nH]cnc32)c1,Adra1b,ligand displacement,,radioligand,10 µM,< 50%
O=C(O[C@@H]1COC(=O)c2cc(O)c(O)c(O)c2-c2c(cc(O)c(O)c2O)C(=O)O[C@H]1[C@@H]1OC(=O)c2cc(O)c(O)c(O)c2-c2c(O)c(O)c(O)c3c2C(=O)O[C@H]1[C@@H]3O)c1cc(O)c(O)c(O)c1,XDH,enzyme activity,inhibitor,,25 µg/mL,29.8%
COCCOCCOCCNC(=O)c1sc2nc(-c3ccccc3)cc(C(F)(F)F)c2c1N,NT5E,enzyme activity,inhibitor,,10 µM,-9%
O=C(O)/C=C/c1nccc2c3ccccc3n(Cc3ccc(Br)c4ccccc34)c12,XDH,enzyme activity,inhibitor,absorbance,10 µM,17.8%
CCN1/C(=C/C(C)=O)Sc2ccc(F)cc21,Adra1b,ligand displacement,,radioligand,10 µM,4.13%
O=C(NS(=O)(=O)c1ccccc1)c1cc2ccccc2n1Cc1ccc(C2CC2)c2ccccc12,XDH,enzyme activity,inhibitor,absorbance,10 µM,2.49%
Cc1cc(O)c(-c2ccc([C@@H](C)CN(C)C)cc2)c2c1[nH]c(=O)c1sccc12,"Cyclin-dependent kinase 13 (CDK13, Homo sapiens, UniProt Q14004)",enzyme activity,inhibitor,,0.1 µM,-1.62%
